Measured values as given in ChEMBL document CHEMBL5325390, “1,2,4-Triazole-3-thione analogues with an arylakyl group at position 4 as metallo-β-lactamase inhibitors” (Bioorg Med Chem, 2022).
Active and inactive are the calls of the source. No cut-off for these calls is given here.

Tests used:
[1] = biological target: Metallo-beta-lactamase type 2 (Bacteria) (UniProt C7C422); test: Inhibition of NDM1 (unknown origin) expressed in Escherichia coli BL21(DE3) assessed as substrate hydrolysis at 200 uM by UV-Vis spectrophotometric analysis relative to control
Chain of Metallo-beta-lactamase type 2 (Bacteria) (C7C422 whole entry): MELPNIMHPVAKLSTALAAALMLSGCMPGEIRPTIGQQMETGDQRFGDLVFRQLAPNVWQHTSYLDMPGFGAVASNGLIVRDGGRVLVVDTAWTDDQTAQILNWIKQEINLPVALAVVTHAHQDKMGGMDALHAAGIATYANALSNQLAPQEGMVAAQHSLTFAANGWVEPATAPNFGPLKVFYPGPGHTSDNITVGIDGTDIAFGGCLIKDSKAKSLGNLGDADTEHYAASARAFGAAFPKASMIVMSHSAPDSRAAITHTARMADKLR
In short: (§1)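 Single-point screen at 100 or 200 µM inhibitor against purified MBL (1–70 nM) with 150 µM imipenem or meropenem reporter substrate, 50 mM HEPES pH 7.5, 30 °C. Initial hydrolysis rate read by absorbance at 300 nm and compared with the uninhibited reaction. Triplicate.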

[2] = biological target: Metallo-beta-lactamase type 2 (Bacteria) (UniProt C7C422); test: Inhibition of NDM1 (unknown origin) expressed in Escherichia coli BL21(DE3) assessed as substrate hydrolysis at 100 uM by UV-Vis spectrophotometric analysis relative to control; in short: as §1
[3] = test system: metallo-β-lactamase VIM-2 (Pseudomonas aeruginosa); test: Inhibition of VIM-2 (unknown origin) expressed in Escherichia coli BL21(DE3) assessed as substrate hydrolysis at 200 uM by UV-Vis spectrophotometric analysis relative to control
[4] = test system: metallo-β-lactamase VIM-4 (Pseudomonas aeruginosa); test: Inhibition of VIM-4 (unknown origin) expressed in Escherichia coli BL21(DE3) assessed as substrate hydrolysis at 200 uM by UV-Vis spectrophotometric analysis relative to control
[5] = biological target: Beta-lactamase VIM-1 (Bacteria) (UniProt Q8GDC1); test: Inhibition of VIM-1 (unknown origin) expressed in Escherichia coli BL21(DE3) assessed as substrate hydrolysis at 100 uM by UV-Vis spectrophotometric analysis relative to control; in short: as §1
[6] = test system: metallo-β-lactamase IMP-1 (Pseudomonas aeruginosa); test: Inhibition of IMP1 (unknown origin) expressed in Escherichia coli BL21(DE3) assessed as substrate hydrolysis at 100 uM by UV-Vis spectrophotometric analysis relative to control
[7] = test system: metallo-β-lactamase IMP-1 (Pseudomonas aeruginosa); test: Inhibition of IMP1 (unknown origin) expressed in Escherichia coli BL21(DE3) assessed as substrate hydrolysis at 200 uM by UV-Vis spectrophotometric analysis relative to control
[8] = Binding affinity to VIM-4 (unknown origin) expressed in Escherichia coli BL21(DE3) assessed as inhibition constant by measuring rate of substrate hydrolysis by UV-Vis spectrophotometric analysis
In short: (§2)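 Purified MBL (1–70 nM) with 150 µM imipenem or meropenem as reporter substrate, 50 mM HEPES pH 7.5, 30 °C. Hydrolysis followed by absorbance at 300 nm without and with inhibitor (0.5 µM–1 mM). Ki from the slope of v0/vi vs [I] under a competitive model, or from Dixon plots varying inhibitor and substrate. […] Triplicate, mean ± SD.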

Klebsiella pneumoniae [9] = test: Antimicrobial synergistic activity against blaVIM-4-producing multidrug-resistant Klebsiella pneumoniae VA416/02 clinical isolate assessed as meropenem MIC at 32 ug/ml by CLSI based broth microdilution method (reference value: 16 ug/ml); type: functional; conditions: dose 32 µg/ml
Beta-lactamase VIM-1 = Beta-lactamase VIM-1 (Bacteria, UniProt Q8GDC1); test: Binding affinity to VIM-1 (unknown origin) expressed in Escherichia coli BL21(DE3) assessed as inhibition constant by measuring rate of substrate hydrolysis by UV-Vis spectrophotometric analysis; in short: as §2
Escherichia coli = test: Synergistic antimicrobial activity against blaNDM-1-producing multidrug-resistant Escherichia coli SI-004M clinical isolate assessed as meropenem MIC at 32 ug/ml by CLSI based microdilution method (reference value: 64 ug/ml); type: functional; conditions: dose 32 µg/ml
[10] = Binding affinity to VIM-2 (unknown origin) expressed in Escherichia coli BL21(DE3) assessed as inhibition constant by measuring rate of substrate hydrolysis by UV-Vis spectrophotometric analysis; in short: as §2
[11] = test system: metallo-β-lactamase L1 (Stenotrophomonas maltophilia); test: Inhibition of L1 (unknown origin) expressed in Escherichia coli BL21(DE3) assessed as substrate hydrolysis at 100 uM by UV-Vis spectrophotometric analysis relative to control
Klebsiella pneumoniae [12] = test: Antimicrobial synergistic activity against blaVIM-1-producing multidrug-resistant Klebsiella pneumoniae 7023 clinical isolate assessed as meropenem MIC at 32 ug/ml by CLSI based broth microdilution method (reference value: 16 ug/ml); type: functional; conditions: dose 32 µg/ml
[13] = test system: metallo-β-lactamase VIM-4 (Pseudomonas aeruginosa); test: Inhibition of VIM-4 (unknown origin) expressed in Escherichia coli BL21(DE3) assessed as substrate hydrolysis at 100 uM by UV-Vis spectrophotometric analysis relative to control
[14] = test system: metallo-β-lactamase VIM-2 (Pseudomonas aeruginosa); test: Inhibition of VIM-2 (unknown origin) expressed in Escherichia coli BL21(DE3) assessed as substrate hydrolysis at 100 uM by UV-Vis spectrophotometric analysis relative to control
[15] = biological target: Beta-lactamase VIM-1 (Bacteria) (UniProt Q8GDC1); test: Inhibition of VIM-1 (unknown origin) expressed in Escherichia coli BL21(DE3) assessed as substrate hydrolysis at 200 uM by UV-Vis spectrophotometric analysis relative to control; in short: as §1
[16] = biological target: T1, Angiotensin-converting enzyme (Oryctolagus cuniculus) (UniProt P12822); test: Inhibition of rabbit lung angiotensin-converting enzyme at 100 uM using Abz-Gly-Phe-(NO2)-Pro as substrate by fluorescence based microplate reader analysis relative to control; type: tissue-based
T1 sequence (whole entry): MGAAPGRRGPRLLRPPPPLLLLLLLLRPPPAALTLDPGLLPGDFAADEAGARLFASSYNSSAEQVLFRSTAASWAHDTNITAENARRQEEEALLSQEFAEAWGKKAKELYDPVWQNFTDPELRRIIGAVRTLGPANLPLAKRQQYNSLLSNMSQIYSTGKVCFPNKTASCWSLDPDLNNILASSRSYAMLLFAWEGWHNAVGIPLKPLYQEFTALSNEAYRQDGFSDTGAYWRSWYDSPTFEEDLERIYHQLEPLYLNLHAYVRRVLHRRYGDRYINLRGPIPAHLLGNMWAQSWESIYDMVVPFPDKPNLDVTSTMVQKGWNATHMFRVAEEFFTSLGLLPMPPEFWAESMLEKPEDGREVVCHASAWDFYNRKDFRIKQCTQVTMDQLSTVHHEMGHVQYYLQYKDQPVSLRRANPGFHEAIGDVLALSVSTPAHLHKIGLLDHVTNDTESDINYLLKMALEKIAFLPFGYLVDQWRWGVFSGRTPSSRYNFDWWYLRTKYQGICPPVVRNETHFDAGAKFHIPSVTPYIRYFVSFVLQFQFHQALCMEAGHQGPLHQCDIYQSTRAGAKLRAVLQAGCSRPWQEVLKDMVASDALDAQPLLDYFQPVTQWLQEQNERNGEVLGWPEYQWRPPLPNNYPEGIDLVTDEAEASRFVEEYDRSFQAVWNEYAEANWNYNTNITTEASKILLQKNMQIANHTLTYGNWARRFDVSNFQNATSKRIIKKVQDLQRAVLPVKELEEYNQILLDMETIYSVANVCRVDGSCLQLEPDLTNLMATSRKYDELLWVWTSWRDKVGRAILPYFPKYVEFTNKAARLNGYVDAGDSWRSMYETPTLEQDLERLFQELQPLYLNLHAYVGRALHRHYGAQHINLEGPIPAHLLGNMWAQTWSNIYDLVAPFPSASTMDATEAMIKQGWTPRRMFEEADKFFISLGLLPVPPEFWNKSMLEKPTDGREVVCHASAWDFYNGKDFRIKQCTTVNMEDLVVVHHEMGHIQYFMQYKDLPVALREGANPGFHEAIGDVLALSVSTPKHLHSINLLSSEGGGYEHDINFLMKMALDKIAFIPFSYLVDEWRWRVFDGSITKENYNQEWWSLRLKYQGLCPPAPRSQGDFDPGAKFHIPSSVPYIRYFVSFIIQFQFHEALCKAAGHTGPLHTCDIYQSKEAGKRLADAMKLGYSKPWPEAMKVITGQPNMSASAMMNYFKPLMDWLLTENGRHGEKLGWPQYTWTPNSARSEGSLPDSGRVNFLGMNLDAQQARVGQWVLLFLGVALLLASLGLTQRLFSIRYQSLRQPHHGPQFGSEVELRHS
In short: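 Rabbit lung ACE, 1.5 mU per well, in 150 mM Tris, 750 mM NaCl, pH 8.3, with Abz-Gly-Phe(NO2)-Pro substrate. Blank-corrected fluorescence of released Abz-Gly-OH (ex 316, em 413 nm) followed up to 90 min. Test compounds at 100 µM; captopril control at 100 nM. Inhibition % = 100 − (vi/v0 × 100).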

[17] = Binding affinity to IMP1 (unknown origin) expressed in Escherichia coli BL21(DE3) assessed as inhibition constant by measuring rate of substrate hydrolysis by UV-Vis spectrophotometric analysis; conditions: read-out: Ki; in short: as §2
[18] = biological target: Metallo-beta-lactamase type 2 (Bacteria, UniProt C7C422); test: Binding affinity to NDM1 (unknown origin) expressed in Escherichia coli BL21(DE3) assessed as inhibition constant by measuring rate of substrate hydrolysis by UV-Vis spectrophotometric analysis; conditions: read-out: Ki; in short: as §2
Chain of Metallo-beta-lactamase type 2 (C7C422 whole entry): as the sequence (C7C422 whole entry) above

inhibition [1] [%] | inhibition [2] [%] | inhibition [3] [%] | inhibition [4] [%] | inhibition [5] [%] | inhibition [6] [%] | inhibition [7] [%] | inhibition [13] [%] | inhibition [14] [%] | inhibition [15] [%] | Ki [18] [nM] | Structure (SMILES) | Ki [8] [nM] | MIC (Klebsiella pneumoniae [9]) [µg/mL] | Ki (Beta-lactamase VIM-1) [nM] | MIC (Escherichia coli) [µg/mL] | Ki [10] [nM] | inhibition [11] [%] | MIC (Klebsiella pneumoniae [12]) [µg/mL] | inhibition [16] | Ki [17] [nM]
< 50 | < 30 | 50 | 50 | 50 | < 30 | < 50 |  |  |  |  | S=c1[nH]nc(-c2ccccc2)n1CCc1c[nH]c2ccccc12 |  |  |  |  |  |  |  |  | 
< 50 | < 30 | < 50 |  | 30 | 54 |  | 34 | < 30 |  |  | O=C1OC(Cn2c(-c3ccccc3-c3ccccc3)n[nH]c2=S)c2ccccc21 (centres undefined) |  |  |  |  |  |  |  |  | 
< 50 | < 30 | < 50 | < 50 | < 30 | < 30 | < 50 | < 30 | < 30 | < 50 |  | S=c1[nH]nc(-c2cc3ccccc3[nH]2)n1-c1ccc(OCc2ccccc2)cc1 |  |  |  |  |  |  |  |  | 
 | < 30 |  |  | 30 | 63 |  | < 30 | < 30 |  |  | S=c1[nH]nc(Cc2ccccc2)n1CCCc1ccccc1 |  |  |  |  |  | 32 |  |  | 
< 50 | < 30 |  | < 50 | 34 |  |  | < 30 |  |  |  | S=c1[nH]nc(-c2ccccc2)n1CCc1ccc(OCc2ccccc2)cc1 |  |  |  |  | 18900 |  |  |  | 5300
 | < 30 |  |  | < 30 | < 30 |  | < 30 | 50 |  |  | O=C(O)Cc1ccccc1Cn1c(-c2ccccc2)n[nH]c1=S |  |  |  |  |  | < 30 |  |  | 
 |  |  | < 50 |  |  |  | < 30 | 30 |  | 15400 | S=c1[nH]nc(-c2ccccc2)n1[C@@H]1C[C@H]1c1ccccc1 |  |  | 3100 |  |  |  |  |  | 
< 50 | < 30 | < 50 | < 50 | 47 | < 30 | < 50 | < 30 | < 30 |  |  | Cc1ccccc1-c1n[nH]c(=S)n1CCc1ccc(OCc2ccccc2)cc1 |  |  |  |  |  |  |  |  | 
< 50 | < 30 | < 50 | < 50 | < 30 | 30 |  | < 30 | < 30 | < 50 |  | O=C1OC(Cn2c(Cc3ccc4ccccc4c3)n[nH]c2=S)c2ccccc21 (centres undefined) |  |  |  |  |  |  |  |  | 
 | < 30 |  |  |  | 57 |  | < 30 | < 30 |  |  | S=c1[nH]nc(Cc2ccccc2)n1Cc1ccccc1 |  |  | 23000 |  |  | 40 |  |  | 

Structure (SMILES) | inhibition [1] [%] | inhibition [2] [%] | inhibition [3] [%] | inhibition [4] [%] | inhibition [5] [%] | inhibition [6] [%] | inhibition [7] [%] | inhibition [13] [%] | inhibition [14] [%] | inhibition [15] [%] | Ki [18] [nM] | Ki [8] [nM] | MIC (Klebsiella pneumoniae [9]) [µg/mL] | Ki (Beta-lactamase VIM-1) [nM] | MIC (Escherichia coli) [µg/mL] | Ki [10] [nM] | inhibition [11] [%] | MIC (Klebsiella pneumoniae [12]) [µg/mL] | inhibition [16] | Ki [17] [nM]
S=c1[nH]nc(-c2ccccc2)n1CCCCc1ccccc1 |  | 55 |  |  |  | < 30 |  |  |  |  |  | 430 | 4 | 1200 | 64 | 230 | 50 | 2 |  | 
O=C(O)c1ccc(Cn2c(-c3ccccc3)n[nH]c2=S)cc1 |  | < 30 |  |  |  | < 30 |  |  |  |  |  | 1100 | 2 | 3600 | 64 | 2700 | 45 | 4 |  | 
Sc1nnc(-c2ccccc2)n1Cc1ccccc1 |  | < 30 |  |  |  |  |  |  |  |  |  | 1500 | 4 | 720 |  |  |  | 4 | inactive | 8000
COc1ccc(O)c(-c2n[nH]c(=S)n2Cc2ccccc2)c1 |  | < 30 |  |  |  | < 30 |  |  |  |  |  | 1800 | 2 | 590 | 32 | 4000 | 40 | 2 |  | 
O=C(O)c1cccc(Cn2c(-c3ccccc3)n[nH]c2=S)c1 |  | < 30 |  |  |  | < 30 |  |  |  |  |  | 400 | 2 | 1400 | 32 | 1800 |  | 2 | inactive | 
COc1ccc(O)c(-c2n[nH]c(=S)n2CC2OC(=O)c3ccccc32)c1 (centres undefined) |  | 68 |  |  |  | 47 |  |  |  |  |  | 900 | 2 | 1200 | 64 | 3300 |  | 2 | inactive | 
